Source: PubChem BioAssay AID602218 (Southern Research Specialized Biocontainment Screening …, 2012)
Records with an inconclusive call do not appear. Active and inactive are the calls of the source.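 The calls were made as follows: active = inhibition of at least 30% at any tested concentration; inactive = the rest, inconclusive results apart.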

The compounds below were run against M18 aspartyl aminopeptidase (Plasmodium falciparum 3D7) (assay: PfM18AAP enzyme inhibitors, dose response, counter-screen for PfM17LAP inhibitor project, biochemical, QFRET fluorogenic substrate, set 2 (AID 602218)). Settings: recombinant PfM18AAP, H-Glu-NHMec fluorogenic cleavage.
Outline: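 Technique – released NHMec fluorescence, excitation 370 nm, emission 460 nm · System – purified recombinant Plasmodium falciparum M18 aspartyl aminopeptidase (rPFM18AAP) · Evaluation – percent inhibition versus controls, IC50 by four-parameter logistic fit · Replication – triplicate · Times – 90 min reaction, room temperature · Medium – Tris-HCl buffer pH 7.5 with 2 mM CoCl2, 2% DMSO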

IC50 [µM]	Structure (SMILES)
18	CCCCCCCCCC(=O)NO
10.1	O=C(NO)c1cccc2ccccc12
9.64	O=C(Cc1ccc(OCc2ccccc2)cc1)NO
54.6	CC(C)(C(=O)NO)c1ccccc1
13.7	CCCCc1ccc(CC(=O)NO)cc1
7.13	O=C(Cc1ccc(Oc2ccccc2)cc1)NO
18.5	CCCCOc1ccc(CCC(=O)NO)cc1
33.6	Cc1ccc(CC(=O)NO)cc1
8.93	O=C(Cc1ccc2c(c1)CCCC2)NO
65.4	CCCCOc1ccc(CNc2c(N(C)O)c(=O)c2=O)cc1
10	CCCCOc1ccc(CC(=O)NO)cc1
11.4	CC(C)COc1ccc(CC(=O)NO)cc1
14.6	COc1ccc(CCCC(=O)NO)cc1
12.7	CCCCOc1ccc(C(=O)NO)cc1
29.2	CN(O)C(=O)Cc1ccc(OCc2ccccc2)cc1
34.1	CCOc1ccc(CC(=O)NO)cc1
16.4	COc1ccc(CC(=O)NO)cc1
40.2	CCCCOc1ccc(CC(=O)N(C)O)cc1

Same assay, conditions: recombinant PfM18AAP, H-Glu-NHMec fluorogenic cleavage; at 25 µM (top of the series)

inhibition	Structure (SMILES)
inactive	CCCCOc1ccc(CNc2c(N(O)Cc3ccccc3)c(=O)c2=O)cc1

Same assay, conditions: recombinant PfM18AAP, H-Glu-NHMec fluorogenic cleavage; at 100 µM (top of the series)

inhibition	Structure (SMILES)
inactive	CCCCOc1ccc(CC(=O)O)cc1
inactive	COC(=O)Cc1ccc(OCCN(C)C)cc1
inactive	CCCOc1ccc(CC(=O)OC)cc1
